# Rows were chosen to be rich in hits. Some 6.5% of all compounds tested hit in one or more screens of this group.
# PostGolgi ctrl – growth inhibition of yeast control strain, primary screen, counter-screen for post-Golgi transport modulator project | inhibition, % at 10 µM | 5% of 98,000 active | efflux-deficient yeast background strain, growth absorbance A615, 16 h
# Ecoli WT expand – growth inhibitors of wild-type E. coli, primary screen, strain BW25113, expanded library, OD600 | OD600 absorbance | growth inhibition, % at 100 µM | 0.15% of 98,000 active;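 active means growth inhibition above about 50% at one test dose, limit read from the data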;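 further: growth measured after 20 h incubation at 37 °C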
# Calb biofilm kill – clotrimazole potentiators killing Candida biofilms, primary screen, with clotrimazole, Alamar Blue | AID 834, 2007 | inhibition, % at 6 µM | 0.14% of 85,000 active | C. albicans biofilm + clotrimazole;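 active means inhibition above 20%; inactive means inhibition below 20%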;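 further: preformed 24 hr biofilms exposed to compound for 48 hr; 0% = biofilm without compound and 100% = blank killed by clotrimazole plus chlorhexidine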
# PostGolgi yeast – phenotypic screen on post-Golgi transport, primary screen. post-Golgi transport phenotypic cell assay. 0.9% of 98,000 active. AID 739, 2007. inhibition, % at 10 µM;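 further: yeast cells grown in 1536-well plates; yeast grown about 18 h at 30C before absorbance read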
# Pyk2 oligo antag – antagonists of Pyk2 self-association, primary screen, Q293 cells, FERM NanoBiT luminescence, HTS. Protein-tyrosine kinase 2-beta (Homo sapiens), Q14289. stronger effect = lower value. z-score (the deposit names both 25 µM and 10 µM). 0.83% of 99,000 active;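 active means Z-score of -3 or lower, scaled per plate to the spread of control and sample wells; inactive means z-score above -3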;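 further: negative z-score means lost luminescence so less FERM oligomerization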
# Target sequence (Q14289 whole entry, looked up): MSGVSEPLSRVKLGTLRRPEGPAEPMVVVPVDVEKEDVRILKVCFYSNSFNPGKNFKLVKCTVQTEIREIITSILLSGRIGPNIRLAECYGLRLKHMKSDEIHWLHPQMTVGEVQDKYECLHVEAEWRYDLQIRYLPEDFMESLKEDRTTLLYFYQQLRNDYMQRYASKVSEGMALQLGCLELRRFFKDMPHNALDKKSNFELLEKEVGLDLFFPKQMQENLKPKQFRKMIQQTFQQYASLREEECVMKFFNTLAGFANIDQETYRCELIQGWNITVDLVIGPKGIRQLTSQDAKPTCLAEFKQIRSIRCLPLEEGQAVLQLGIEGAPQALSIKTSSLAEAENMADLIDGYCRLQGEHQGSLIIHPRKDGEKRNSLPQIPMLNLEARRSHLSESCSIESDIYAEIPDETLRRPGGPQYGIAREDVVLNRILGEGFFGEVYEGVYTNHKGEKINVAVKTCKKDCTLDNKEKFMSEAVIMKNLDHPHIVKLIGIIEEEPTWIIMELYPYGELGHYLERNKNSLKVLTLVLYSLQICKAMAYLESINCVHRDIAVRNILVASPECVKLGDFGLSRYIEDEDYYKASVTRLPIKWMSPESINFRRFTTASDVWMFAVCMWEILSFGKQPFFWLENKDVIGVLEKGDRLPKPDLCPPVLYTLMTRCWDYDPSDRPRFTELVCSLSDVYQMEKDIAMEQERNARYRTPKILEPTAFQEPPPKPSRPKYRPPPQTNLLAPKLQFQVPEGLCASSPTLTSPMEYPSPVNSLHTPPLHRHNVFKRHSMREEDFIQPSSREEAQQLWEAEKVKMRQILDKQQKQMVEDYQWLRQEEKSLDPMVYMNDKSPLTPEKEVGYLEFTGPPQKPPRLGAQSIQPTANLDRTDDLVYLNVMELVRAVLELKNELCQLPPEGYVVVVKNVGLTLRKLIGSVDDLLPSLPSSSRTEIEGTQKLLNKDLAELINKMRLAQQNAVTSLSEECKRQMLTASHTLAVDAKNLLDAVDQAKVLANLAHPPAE
# Ecoli tolC – growth inhibitors of E. coli tolC mutant, primary screen, strain BW25113 ΔtolC::kan, 384-well. OD615. growth inhibition, % at 10 µM (by protocol). 2.2% of 65,000 active. AID 573, 2007;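 active means growth inhibition at or above a cutoff equal to the mean over every tested compound plus 3 SD, cut at about 60% in these data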;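 further: growth measured after 20 h incubation at 37 °C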
#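 Test system: E. coli BW25113 ΔtolC::kan bacteria | Medium: Kanamycin-containing LB broth (50 µg/mL) | Dosing: One dose of 10 µM final | Times: 20 h incubation with compound, 37 °C | Detection: Optical density read at 615 nm | Read-out basis: Percent growth inhibition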
# * = called active by the depositor; nt = not tested or not shown. Unless noted, no stated cut-off is given here; in the data, active means inhibition above about 30%; inactive means the rest.
SMILES,PostGolgi ctrl,Ecoli WT expand,Calb biofilm kill,PostGolgi yeast,Pyk2 oligo antag,Ecoli tolC
Cc1cc(C)n(-c2ccc(C(=O)OC(C)C)cc2)n1,0.0,-2.0,nt,-6.1,0.31,nt
CN(C)c1ccc(/C=N/n2ncc3ccccc32)cc1,0.5,-4.0,8.5,0.8,0.54,61.5*
CCn1c(CSc2nc3ccccc3s2)nnc1SCC(=O)c1ccc(O)c(O)c1,-16.9,-4.0,nt,18.6,0.6,nt
OC(COc1ccc2ccccc2c1)Cn1ccnc1 (stereo not drawn),9.1,16.0,-6.6,10.2,0.4,1.2
O=c1n(Cc2ccccc2)c2cc(Cl)cnc2n1Cc1ccccc1,14.3,0.0,7.2,-1.2,-1.83,88.8*
CCOC(=O)c1c(NC(=O)CSc2nnc(-c3ccccc3C)n2C)sc(C(C)=O)c1C,19.2,-11.0,0.5,-3.4,-1.71,9.8
CC(C)(C)c1ccc(S(=O)(=O)CC(O)CSc2nc3c(cc2C#N)CCCC3)cc1 (stereo not drawn),24.9,-10.0,4.5,9.9,0.14,nt
CC1(C)CC(=O)c2sc(NC(=O)C3CC3)nc2C1,36.1*,-2.0,10.3,4.8,nt,-13.2
Cn1c(SCC(=O)N2CCCc3ccccc32)nnc1-c1c[nH]c2ccccc12,-1.5,2.0,nt,9.9,0.26,7.8
O=C(c1cccc(F)c1)N1CCN(C(=O)c2cc3ncc(Br)cn3n2)CC1,9.6,-2.0,9.0,-5.6,0.09,nt
COc1ccccc1NC(=O)N(Cc1ccco1)Cc1cc2ccc(C)c(C)c2[nH]c1=O,41.1*,-11.0,5.6,10.7,0.83,60.1
O=C(NC12CC3CC(CC(C3)C1)C2)c1ccccc1O,17.0,-3.0,4.5,5.6,0.2,62.5*
Cc1cc(N2CCN(c3ccccc3)CC2)n2cc(-c3ccccc3)nc2n1,9.9,-3.0,nt,9.9,-0.29,nt
COCCn1nnnc1C(c1ccc(OC)cc1OC)N1CCN(c2ccccc2)CC1 (stereo not drawn),4.0,3.0,-4.7,-2.0,-4.11*,1.0
CC(C)Cn1c(SCc2nnc(-c3cccs3)o2)nc(O)cc1=O,12.8,0.0,4.8,4.2,0.78,9.9
Cc1cc(Cl)ccc1OC(C)C(=O)N1CCCN(C(=O)C(C)Oc2ccc(Cl)cc2C)CC1 (stereo not drawn),44.4*,-11.0,nt,9.1,0.81,nt
Cc1sc(NC(=O)CN2CCOCC2)nc1-c1ccc2c(c1)CCN2S(=O)(=O)c1ccccc1,2.7,-12.0,5.7,1.7,0.03,nt
O=C(Nc1cc(Cl)cc(Cl)c1)c1cccc(OC(F)F)c1,33.3*,28.0,nt,59.4*,-1.85,nt
O=C(Nc1nc(-c2ccccc2)cs1)C1COc2ccccc2O1 (stereo not drawn),17.9,-7.0,6.0,3.8,-0.47,nt
Cc1ccccc1OC(=O)C1C(c2ccccc2)C(C(=O)O)C1c1ccccc1 (stereo not drawn),-2.2,-2.0,-2.8,8.7,-0.47,nt
CCOC(=O)c1c(C)n(C)c2ccc(OCC(O)Cn3nc(C)c(Br)c3C)cc12 (stereo not drawn),nt,nt,nt,nt,-1.15,87.8*
CCOC(=O)c1cnc2ccc(OCC)cc2c1N1CCN(c2ccccc2)CC1,54.3*,-16.0,5.3,8.7,-2.07,nt
Cn1c(SCC(=O)NCC2CCCO2)nnc1-c1ccc(S(=O)(=O)N2CCCC2)cc1 (stereo not drawn),27.8,3.0,6.3,25.6,2.47,-7.1
CCOC(=O)c1c(NC(=O)Cc2cccs2)sc2c1CCCC2,37.2*,1.0,1.6,-0.3,0.33,6.2
COc1cc2oc3ccccc3c2cc1N(CC(=O)N1CCCCC1)S(=O)(=O)c1ccc(C)cc1,42.8*,-11.0,nt,-2.5,0.22,nt
SMILES,PostGolgi ctrl,Ecoli WT expand,Calb biofilm kill,PostGolgi yeast,Pyk2 oligo antag,Ecoli tolC
CCn1c(N2CCC(Cc3ccccc3)CC2)nc2c1c(=O)[nH]c(=O)n2C,37.2*,5.0,9.4,1.9,-1.27,20.1
COCCn1c(SCC(=O)N2CCN(c3ccccc3)CC2)nc2c(c1=O)SC(C)C2 (stereo not drawn),nt,nt,nt,nt,nt,10.1
O=C(NC(=S)NCc1ccccc1)C1CCCCC1,8.1,-3.0,nt,-13.3,-0.37,nt
CCSc1nc(N2CCOCC2)c2c(c1C#N)CCCC2,40.5*,5.0,8.3,8.1,-2.32,20.6
CN(C)c1ncc(S(=O)(=O)c2ccccc2)c(-c2ccc(Cl)cc2Cl)n1,24.8,-19.0,nt,-1.6,-0.47,nt
CC1CCN(c2cc(N)c(Cl)cc2[N+](=O)[O-])CC1,38.1*,11.0,nt,-6.4,-0.51,nt
Cc1cc(C)c(C(=O)COC(=O)CCNS(=O)(=O)c2c(Cl)cccc2Cl)cc1C,nt,nt,nt,nt,2.47,nt
Clc1ccccc1OCc1nnc(-c2ccccc2Br)o1,14.3,-2.0,-0.5,7.6,-1.18,72.5*
CCOC(=O)C1=C(N)N2C(=O)C(C)SC2=C(C(=O)OC)C1c1ccccc1OC (stereo not drawn),74.5*,-2.0,5.6,110.4*,-0.46,20.8
CCOC(=O)N1CCN(c2ncnc3c2[nH]c2ccc(OC)cc23)CC1,36.5*,4.0,8.9,-5.4,-0.15,6.8
Cc1cc(NCCCN2CCOCC2)n2nc(C)c(-c3ccccc3)c2n1,7.9,3.0,-8.3,5.6,-1.28,-1.4
COc1cc(CNCc2ccccn2)ccc1OCC(N)=O,29.8,-2.0,nt,-0.8,0.81,nt
Cn1cc(S(=O)(=O)N2CCN(C(=O)c3ccco3)CC2)c(=O)n(C)c1=O,8.1,1.0,20.1*,-2.4,nt,-6.3
CCCS(=O)(=O)N1CCCC(C(=O)NCCN(CC)c2ccccc2)C1 (stereo not drawn),6.6,2.0,7.0,6.5,1.02,-6.8
COc1ccc(CNc2oc(COc3ccccc3)nc2C#N)cc1,14.0,-4.0,6.9,-4.1,0.28,60.0
COCCCN1C(=O)c2[nH]nc(-c3ccccc3O)c2C1c1cccc(Cl)c1 (stereo not drawn),5.5,-2.0,6.7,-3.1,-3.01*,52.4
CN(C(=O)c1ccc(C(=O)N(C)C2CCCCC2)cc1)C1CCCCC1,nt,nt,5.3,nt,nt,nt
C(=C/c1ccnc2nc(SC/C=C/c3ccccc3)nn12)/c1ccccc1,5.1,-12.0,nt,-1.2,-3.02*,nt
CCN(CC)CCCN1C(=O)C(O)=C(C(=O)c2cccs2)C1c1ccccn1 (stereo not drawn),nt,nt,-0.1,nt,nt,-13.1
CCn1ncc(/C=N/NS(=O)(=O)c2ccc(Cl)cc2)c1C,-3.0,13.0,nt,-2.2,-0.35,nt
Cc1ccc(C(=O)/C=C/c2cn(CN3CCN(C)CC3)c3ccccc23)cc1,41.1*,-4.0,7.9,-2.2,-1.65,nt
Cc1ccc(C(=O)CSc2ncnc3sc4c(c23)CCC(C)C4)cc1 (stereo not drawn),nt,nt,7.8,nt,0.55,nt
Cn1c(CN2CCCC2)nc2cc(NC(=O)COc3ccc(Cl)cc3)ccc21,33.1*,7.0,5.7,3.3,0.36,18.2
O=C(Nc1ccccc1)OCC1CCCN2CCCCC12 (stereo not drawn),4.5,2.0,7.2,7.0,1.84,-8.1
C/C(=N\NC(=O)c1nn(C)cc1Cl)c1ccncc1,nt,nt,nt,nt,0.28,nt

# High-throughput results (PubChem)
